ChEMBL document CHEMBL4689842, “EUbOPEN Chemogenomics Library wave 1” (2021)

Test system: Fibroblast
Assay: Multiplex assay against human fibroblast
Assay type: toxicity, cell-based
Method in brief: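 Live cells were stained at seeding with Hoechst33342, BioTracker Green Microtubule Cytoskeleton Dye, MitoTracker Red and Annexin V Alexa Fluor 680. Following compound addition, they were imaged on a CQ1 microscope at 37°C and 5% CO2 and gated by CellPathfinder machine learning into Hoechst high-intensity objects or normal cells, with normal cells split into healthy, pyknosed or fragmented nuclei and pyknosed cells into mitotic or apoptotic. Tubulin, mitochondrial-mass and membrane-permeability phenotypes are per cents of healthy-nucleus cells.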

[1] = 12 h, 1 µM, compound concentration 1 uM, replicate 1
[2] = 12 h, 1 µM, compound concentration 1 uM, replicate 2
[3] = 12 h, 10 µM, compound concentration 10 uM, replicate 1
[4] = 12 h, 10 µM, compound concentration 10 uM, replicate 2
[5] = 24 h, 1 µM, compound concentration 1 uM, replicate 1
[6] = 24 h, 1 µM, compound concentration 1 uM, replicate 2
[7] = 24 h, 10 µM, compound concentration 10 uM, replicate 1
[8] = 24 h, 10 µM, compound concentration 10 uM, replicate 2

C=CCn1c(=O)c2cnc(Nc3ccc(N4CCN(C)CC4)cc3)nc2n1-c1cccc(C(C)(C)O)n1 [ADAVOSERTIB]
Population Apoptotic (%) [1]: 69% | Population Fragmented Nuclei (%) [1]: 28% | Population Healthy Nuclei (%) [1]: 62% | Population Hoechst High Intensity Objects (%) [1]: 15% | Population Membrane Permeable-Phenotype (%) [1]: 7% | Population Mitochondria Different-Phenotype (%) [1]: 4% | Population Mitotic Cells (%) [1]: 30% | Population Normal (%) [1]: 84% | Population Pyknosed Nuclei (%) [1]: 8% | Population Tubulin-Different-Phenotype (%) [1]: 6% | Total Cell Count [1]: 178 | Population Apoptotic (%) [2]: 50% | Population Fragmented Nuclei (%) [2]: 48% | Population Healthy Nuclei (%) [2]: 37% | Population Hoechst High Intensity Objects (%) [2]: 35% | Population Membrane Permeable-Phenotype (%) [2]: 9% | Population Mitochondria Different-Phenotype (%) [2]: 19% | Population Mitotic Cells (%) [2]: 50% | Population Normal (%) [2]: 64% | Population Pyknosed Nuclei (%) [2]: 14% | Population Tubulin-Different-Phenotype (%) [2]: 19% | Total Cell Count [2]: 87 | Population Apoptotic (%) [3]: 44% | Population Fragmented Nuclei (%) [3]: 29% | Population Healthy Nuclei (%) [3]: 46% | Population Hoechst High Intensity Objects (%) [3]: 14% | Population Membrane Permeable-Phenotype (%) [3]: 8% | Population Mitochondria Different-Phenotype (%) [3]: 5% | Population Mitotic Cells (%) [3]: 55% | Population Normal (%) [3]: 85% | Population Pyknosed Nuclei (%) [3]: 24% | Population Tubulin-Different-Phenotype (%) [3]: 23% | Total Cell Count [3]: 218 | Population Apoptotic (%) [4]: 75% | Population Fragmented Nuclei (%) [4]: 55% | Population Healthy Nuclei (%) [4]: 36% | Population Hoechst High Intensity Objects (%) [4]: 41% | Population Membrane Permeable-Phenotype (%) [4]: 17% | Population Mitochondria Different-Phenotype (%) [4]: 23% | Population Mitotic Cells (%) [4]: 25% | Population Normal (%) [4]: 58% | Population Pyknosed Nuclei (%) [4]: 8% | Population Tubulin-Different-Phenotype (%) [4]: 35% | Total Cell Count [4]: 81 | Population Apoptotic (%) [5]: 83% | Population Fragmented Nuclei (%) [5]: 27% | Population Healthy Nuclei (%) [5]: 60% | Population Hoechst High Intensity Objects (%) [5]: 18% | Population Membrane Permeable-Phenotype (%) [5]: 6% | Population Mitochondria Different-Phenotype (%) [5]: 9% | Population Mitotic Cells (%) [5]: 16% | Population Normal (%) [5]: 81% | Population Pyknosed Nuclei (%) [5]: 11% | Population Tubulin-Different-Phenotype (%) [5]: 7% | Total Cell Count [5]: 187 | Population Apoptotic (%) [6]: 25% | Population Fragmented Nuclei (%) [6]: 51% | Population Healthy Nuclei (%) [6]: 41% | Population Hoechst High Intensity Objects (%) [6]: 29% | Population Membrane Permeable-Phenotype (%) [6]: 4% | Population Mitochondria Different-Phenotype (%) [6]: 8% | Population Mitotic Cells (%) [6]: 75% | Population Normal (%) [6]: 70% | Population Pyknosed Nuclei (%) [6]: 6% | Population Tubulin-Different-Phenotype (%) [6]: 12% | Total Cell Count [6]: 82 | Population Apoptotic (%) [7]: 56% | Population Fragmented Nuclei (%) [7]: 30% | Population Healthy Nuclei (%) [7]: 47% | Population Hoechst High Intensity Objects (%) [7]: 20% | Population Membrane Permeable-Phenotype (%) [7]: 4% | Population Mitochondria Different-Phenotype (%) [7]: 10% | Population Mitotic Cells (%) [7]: 43% | Population Normal (%) [7]: 79% | Population Pyknosed Nuclei (%) [7]: 21% | Population Tubulin-Different-Phenotype (%) [7]: 21% | Total Cell Count [7]: 241 | Population Apoptotic (%) [8]: 100% | Population Fragmented Nuclei (%) [8]: 61% | Population Healthy Nuclei (%) [8]: 35% | Population Hoechst High Intensity Objects (%) [8]: 29% | Population Membrane Permeable-Phenotype (%) [8]: 9% | Population Mitochondria Different-Phenotype (%) [8]: 9% | Population Mitotic Cells (%) [8]: 0% | Population Normal (%) [8]: 70% | Population Pyknosed Nuclei (%) [8]: 3% | Population Tubulin-Different-Phenotype (%) [8]: 28% | Total Cell Count [8]: 84
